# Assay results reported in PMC10601058 (ACS Omega, 2023).
# How the values were obtained:
# [1] = test system: nitric oxide (NO) production in RAW 264.7 stimulated by LPS; assay: Nitric oxide inhibition in RAW 264.7 induced by LPS; type: cell-based; conditions: Mus musculus, RAW264.7, 24 h, read-out: no. inhibition %
# Summary of the method: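 Mouse RAW 264.7 cells at 1 × 10^6 cells/mL were treated with test compound at 10 μM or L-NAME at 250 μM. After 1 h, 1 μg/mL LPS was added for 24 h. Supernatant nitrite was measured with Griess reagent at 540 nm against a standard curve run alongside the samples.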
# [2] = MTT cytotoxicity assay on HepG2; type: cell-based; conditions: human, HepG2 cells
# Summary of the method: (§1)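 Cells were maintained in DMEM with 10% FBS and 1% pen-strep at 37 °C, 5% CO2, to 80% confluence. They were seeded in 96-well plates and exposed to test compound at 25 μM for 24 h. Viability was determined by MTT and given as % viability, mean ± SD of two independent experiments.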
# [3] = test system: pin-1; conditions: read-out: IC50 (pin-1); cited from earlier work
# [4] = MTT cytotoxicity assay on RAW 264.7; type: cell-based; conditions: mouse, RAW 264.7 cells
# Summary of the method: as §1
# [5] = test system: HepG2; conditions: dose of 100 μM; cited from earlier work
structure (smiles),measurement,setting,value
"CC(=O)O[C@@H]1CC[C@@]2(C)[C@@H](CC[C@]3(C)[C@@H]2C(=O)C=C2[C@@H]4[C@@H](C)[C@H](C)CC[C@]4(C)CC[C@]23C)[C@@]1(C)C(=O)O [compound 1, 3-acetyl-11-keto-β-boswellic acid]",inhibition at 10 µM,[1],74 ± 0.1%
same,"viability at 24 h, 25 µM",[2],86 ± 2.6%
same,IC50,[3],50 µM
same,"viability at 24 h, 25 µM",[4],92 ± 1.2%
"COC(=O)[C@@H](N)CCCNC(N)=N[N+](=O)[O-] [L-NAME, L-NG-nitro arginine methyl ester]",inhibition at 250 µM,[1],84.76 ± 0.4%
Cc1ccc(C(C)C)c(O)c1 [thymol],effect on APAP hepatotoxicity in HepG2,[5],ameliorated APAP hepatotoxicity
